Reference: ChEMBL document CHEMBL1152768, “4-Benzyloxy-gamma-sultone derivatives: discovery of a novel family of non-nucleoside inhibitors of human cytomegalovirus and varicella zoster virus” (J Med Chem, 2009)
Activity calls are given as the source filed them. No cut-off for these calls is given here.

How the values were obtained:
Human alphaherpesvirus 3 [1] = assay: Antiviral activity against thymidine kinase expressing Varicella zoster virus Oka infected in human HEL cells assessed reduction in viral plaque formation; assay type: functional, organism-based; conditions: Human alphaherpesvirus 3, Oka
Method in brief: (§1)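 Confluent HEL cell monolayers were inoculated with VZV at 20 PFU per well. Residual virus was removed after 2 h, and compound was added at varying concentrations, in duplicate.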

Human alphaherpesvirus 3 [2] = assay: Antiviral activity against Varicella zoster virus YSR infected in human HEL cells assessed reduction in viral plaque formation; assay type: functional, organism-based; conditions: Human alphaherpesvirus 3, YSR
Human alphaherpesvirus 3 [3] = assay: Antiviral activity against Varicella zoster virus YS infected in human HEL cells assessed reduction in viral plaque formation; assay type: functional, organism-based; conditions: Human alphaherpesvirus 3, YS
Human betaherpesvirus 5 [4] = assay: Antiviral activity against HCMV AD169 infected in human HEL cells assessed inhibition of virus-induced cytopathicity after 7 days postinfection; assay type: functional, organism-based; conditions: Human betaherpesvirus 5, AD169, HEL, 168 h
Method in brief: (§2)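 HEL fibroblasts were infected at 100 PFU. After 2 h, residual virus was removed and medium with test compound was added at several concentrations, in duplicate. Cells were incubated 7 days at 37 °C, fixed with ethanol and stained with Giemsa.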

Human betaherpesvirus 5 [5] = assay: Antiviral activity against HCMV Davis infected in human HEL cells assessed inhibition of virus-induced cytopathicity after 7 days postinfection; assay type: functional, organism-based; conditions: Human betaherpesvirus 5, Davis, 168 h; method in brief: as §2
Human alphaherpesvirus 3 [6] = assay: Antiviral activity against thymidine kinase deficient Varicella zoster virus 07/1 infected in human HEL cells assessed reduction in viral plaque formation; assay type: functional, organism-based; conditions: Human alphaherpesvirus 3, HEL; method in brief: as §1
[7] = Cytotoxicity against human HEL cells assessed as morphological alteration after 3 days; assay type: cell-based
Method in brief: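 HEL cultures were examined under the microscope. MCC was recorded as the compound concentration causing a microscopically detectable alteration of normal cell morphology.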

[8] = Cytotoxicity against human HEL cells assessed as reduction of growth after 3 days; assay type: cell-based
Method in brief: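 HEL cells were seeded at 5 × 10³ cells/well and grown 24 h before compound was added at different concentrations. After 3 days at 37 °C, cells were counted with a Coulter counter. CC50, the concentration halving growth relative to untreated controls, was read from plots of cell number (% of control) against concentration.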

Human betaherpesvirus 5 [9] = assay: Antiviral activity against HPMPA-resistant HCMV AD169 clone 2 mutant infected in HEL cells assessed as inhibition of virus-induced cytopathicity; assay type: functional, organism-based; conditions: Human betaherpesvirus 5, AD169, HEL
Human betaherpesvirus 5 [10] = assay: Antiviral activity against wild type HCMV AD169 infected in HEL cells assessed as inhibition of virus-induced cytopathicity; assay type: functional, organism-based; conditions: Human betaherpesvirus 5, AD169, HEL
Method in brief: (§3)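 HEL fibroblast cultures infected at 100 PFU input. After 2 h, residual virus was removed and compound-containing medium was added at varying concentrations, in duplicate. Cells were incubated 7 days at 37 °C, ethanol-fixed and Giemsa-stained, and cytopathicity was scored microscopically.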

Human betaherpesvirus 5 [11] = assay: Antiviral activity against PMEDAP-resistant HCMV AD169 clone 4 infected in HEL cells assessed as inhibition of virus-induced cytopathicity; assay type: functional, organism-based; conditions: Human betaherpesvirus 5, AD169, HEL
Human betaherpesvirus 5 [12] = assay: Antiviral activity against cidofovir HCMV AD169 clone 5 infected in human HEL cells assessed as inhibition of virus-induced cytopathicity; assay type: functional, organism-based; conditions: Human betaherpesvirus 5, AD169, HEL
Human betaherpesvirus 5 [13] = assay: Antiviral activity against wild type HCMV Davis infected in HEL cells assessed as inhibition of virus-induced cytopathicity; assay type: functional, organism-based; conditions: Human betaherpesvirus 5, Davis; method in brief: as §3
Human betaherpesvirus 5 [14] = assay: Antiviral activity against ganciclovir-resistant HCMV AD169 clone 4 infected in HEL cells assessed as inhibition of virus-induced cytopathicity; assay type: functional, organism-based; conditions: Human betaherpesvirus 5, AD169, HEL
Human betaherpesvirus 5 [15] = assay: Antiviral activity against acyclovir-resistant HCMV AD169 clone 1 infected in HEL cells assessed as inhibition of virus-induced cytopathicity; assay type: functional, organism-based; conditions: Human betaherpesvirus 5, AD169, HEL
Punta Toro virus = assay: Antiviral activity against Punta Toro virus infected in african green monkey Vero cells; assay type: functional, organism-based
Coxsackievirus B4 [16] = assay: Antiviral activity against Coxsackievirus B4 infected in african green monkey Vero cells; assay type: functional, organism-based
Sindbis virus = assay: Antiviral activity against Sindbis virus infected in african green monkey Vero cells; assay type: functional, organism-based
Human alphaherpesvirus 2 = assay: Antiviral activity against HSV2 infected in human HEL cells; assay type: functional, organism-based
Human respirovirus 3 = assay: Antiviral activity against Parainfluenza virus 3 infected in african green monkey Vero cells; assay type: functional, organism-based
Coxsackievirus B4 [17] = assay: Antiviral activity against Coxsackievirus B4 infected in human HeLa cells; assay type: functional, organism-based
[18] = Therapeutic index, ratio of CC50 for human HEL cells to EC50 for Varicella zoster virus; assay type: cell-based; conditions: read-out: Ratio CC50/EC50
Method in brief: (§4)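 Index calculated as CC50 (HEL cell growth, 3 days, Coulter count) divided by EC50 from the HEL-cell antiviral assays: HCMV cytopathicity at 7 days for line 18, VZV plaque reduction at 5 days for line 19.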

[19] = tested on: Vesicular stomatitis virus; assay: Antiviral activity against VSV infected in human HeLa cells; assay type: functional, organism-based
Human alphaherpesvirus 1 [20] = assay: Antiviral activity against acyclovir-resistant […]-deficient HSV1 infected in human HEL cells; assay type: functional, organism-based
[21] = tested on: Respiratory syncytial virus; assay: Antiviral activity against RSV infected in human HeLa cells; assay type: functional, organism-based
[22] = Therapeutic index, ratio of CC50 for human HEL cells to EC50 for Human cytomegalovirus; assay type: cell-based; conditions: read-out: Ratio CC50/EC50; method in brief: as §4
[23] = tested on: Mammalian orthoreovirus 3; assay: Antiviral activity against Reovirus 3 infected in african green monkey Vero cells; assay type: functional, organism-based
Human alphaherpesvirus 1 [24] = assay: Antiviral activity against HSV1 KOS infected in human HEL cells; assay type: functional, organism-based
[25] = tested on: Vesicular stomatitis virus; assay: Antiviral activity against VSV infected in human HEL cells; assay type: functional, organism-based
Vaccinia virus = assay: Antiviral activity against Vaccinia virus infected in human HEL cells; assay type: functional, organism-based; conditions: Orthopoxvirus vaccinia
Human betaherpesvirus 5 [26] = assay: Antiviral activity against foscarnet-resistant HCMV AD169 clone C infected in HEL cells assessed as inhibition of virus-induced cytopathicity; assay type: functional, organism-based; conditions: Human betaherpesvirus 5, AD169, HEL

Row | Compound | EC50 (Human alphaherpesvirus 3 [1]) [µM] | EC50 (Human alphaherpesvirus 3 [3]) [µM] | EC50 (Human betaherpesvirus 5 [4]) [µM] | EC50 (Human betaherpesvirus 5 [5]) [µM] | EC50 (Human alphaherpesvirus 3 [6]) [µM] | MCC at 72 h [7] [µM] | CC50 at 72 h [8] [µM] | EC50 (Human betaherpesvirus 5 [9]) [µM] | EC50 (Human betaherpesvirus 5 [10]) [µM] | EC50 (Human betaherpesvirus 5 [11]) [µM] | EC50 (Human betaherpesvirus 5 [12]) [µM] | EC50 (Human betaherpesvirus 5 [13]) [µM] | EC50 (Human betaherpesvirus 5 [14]) [µM] | EC50 (Human betaherpesvirus 5 [15]) [µM] | Activity (Punta Toro virus) | Activity (Coxsackievirus B4 [16]) | Activity (Sindbis virus) | Activity (Human alphaherpesvirus 2) | Activity (Coxsackievirus B4 [17]) | EC50 (Human betaherpesvirus 5 [26]) [µM] | also measured
1 | CCC1(Cc2ccccc2)OS(=O)(=O)C=C1OCc1ccc(F)cc1 (racemic) | 8.6 | 10.4 | 15 | 7 | 8.6 | ≥ 50 | > 50 |  |  |  |  |  |  |  |  |  |  |  |  |  | EC50 (Human alphaherpesvirus 3 [2]): 9.3 µM
2 | Nc1nc2c(ncn2COC(CO)CO)c(=O)[nH]1 [GANCICLOVIR] |  |  |  | 3.6 |  | > 400 | 134 | 1.2 | 0.7 | 3.5 | 4 | 0.66 | 4.3 | 0.69 |  |  |  |  |  |  | 
3 | CCC1(Cc2ccccc2)OS(=O)(=O)C=C1OCc1ccccc1 (racemic) | 6.4 | 3.6 | 13 | 9.3 | 5.6 | ≥ 50 | 200 |  |  |  |  |  |  |  | inactive | inactive | inactive | inactive | inactive |  | Activity (Human respirovirus 3): inactive; selectivity ratio [18]: ≥ 5; Activity [19]: inactive; Activity (Human alphaherpesvirus 1 [20]): inactive; Activity [21]: inactive; selectivity ratio [22]: ≥ 5; Activity [23]: inactive; Activity (Human alphaherpesvirus 1 [24]): inactive; Activity [25]: inactive; Activity (Vaccinia virus): inactive
4 | Nc1nc(N)c2ncn(CCOCP(=O)(O)O)c2n1 [PMEDAP] |  |  |  |  |  |  |  | 0.82 | 8.4 | 37 | 3.5 | 7.7 | 1.9 | > 50 |  |  |  |  |  | 25 | 
5 | CCC1(Cc2ccccc2)OS(=O)(=O)C=C1OCc1ccc(Cl)cc1 (racemic) | 7.6 | 10 | 10.4 | 9.7 | 5.7 | ≥ 50 | > 200 | 9.9 | 11 | 12 | 11 | 11 | 11 | 1.1 | inactive | inactive | inactive | inactive | inactive | 9.6 | Activity [19]: inactive; Activity (Human alphaherpesvirus 1 [20]): inactive; Activity [21]: inactive; Activity [23]: inactive; Activity (Human alphaherpesvirus 1 [24]): inactive; Activity [25]: inactive; Activity (Vaccinia virus): inactive
6 | CCC1(Cc2ccccc2)OS(=O)(=O)C=C1OCCc1ccccc1 (racemic) | 5.7 |  | 6.9 | 9.3 | 7.5 | ≥ 20 | 48 |  |  |  |  |  |  |  | inactive | inactive | inactive | inactive | inactive |  | Activity [19]: inactive; Activity (Human alphaherpesvirus 1 [20]): inactive; Activity [21]: inactive; Activity [23]: inactive; Activity (Human alphaherpesvirus 1 [24]): inactive; Activity [25]: inactive; Activity (Vaccinia virus): inactive
7 | CCC1(Cc2ccccc2)OS(=O)(=O)C=C1OCc1ccccc1Cl (racemic) | 8.7 | > 5 | > 4 | > 4 | 10 | ≥ 20 | 38 |  |  |  |  |  |  |  |  |  |  |  |  |  | 
8 | CCC1(Cc2ccccc2)OS(=O)(=O)C=C1OCc1ccc(OC)cc1 (racemic) | 120 |  | 200 | 142 | 106 | ≥ 200 | > 200 |  |  |  |  |  |  |  | inactive | inactive | inactive | inactive | inactive |  | Activity [19]: inactive; Activity (Human alphaherpesvirus 1 [20]): inactive; Activity [21]: inactive; Activity [23]: inactive; Activity (Human alphaherpesvirus 1 [24]): inactive; Activity [25]: inactive; Activity (Vaccinia virus): inactive
9 | Nc1ccn(C[C@@H](CO)OCP(=O)(O)O)c(=O)n1 [CIDOFOVIR] |  |  | 0.3 | 0.5 |  | > 150 | 74 | 0.55 | 0.076 | 0.092 | 1 | 0.069 | 0.74 | 0.095 |  |  |  |  |  | 0.045 | 
10 | Nc1ncnc2c1ncn2C[C@@H](CO)OCP(=O)(O)O |  |  |  |  |  |  |  | 1.9 | 0.17 | 0.12 | 2.1 | 0.2 | 2.1 | 0.08 |  |  |  |  |  | 0.036 | 
11 | O=S1(=O)C=C(OCc2ccccc2)C(Cc2ccccc2)(Cc2ccccc2)O1 | > 5 |  | 50 | > 50 | 5 | 200 | 200 |  |  |  |  |  |  |  |  |  |  |  |  |  | selectivity ratio [18]: ≤ 4; selectivity ratio [22]: ≤ 4
12 | O=C(O)P(=O)(O)O [FOSCARNET] |  |  |  |  |  |  |  | 13 | 13 | 63 | 11 | 11 | 20 | 35 |  |  |  |  |  | 95 | 
